Shown are actives, neighbours in structure and some others; about 0.64% of the full set was active somewhere.
TNAP inh hi DEA: TNAP (human) inhibition, high acceptor; inhibition, % at 20 µM; P05186; actives 0.03% (n = 200,000); purified TNAP, CDP-star luminescence, 1 M DEA;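 active = over 50% inhibition of tissue-nonspecific alkaline phosphatase at 20 µM in the single-dose screen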;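 note: plate controls were DMSO wells for no effect and EDTA-quenched wells as full inhibition for full effect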
TNAP act hiacc: activators of human TNAP at high phosphate acceptor concentration; P05186; purified TNAP, CDP-star luminescence, 1 M DEA, 30 min; active compounds read high; 0 = EDTA background, 1 = DMSO-only activity; activation factor at 20 µM; 200,000 tested, under 10 active;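 active = activation factor at least 2 at 20 µM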
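system = human TNAP | amount = enzyme diluted 1/800 final | reagent = 100 µM CDP-star substrate | signal = luminescent substrate turnover signal | dosing = one dose, 20 µM | benchmarks = EDTA negative control, DMSO positive control | measure = activation factor | timing = 30 min reaction, room temperature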
PMI activator: increases human mannose-6-phosphate isomerase activity | P34949 | purified human PMI, coupled resazurin fluorescence, 20 min; active compounds read high; 1 = vehicle control, 0 substrate-free wells | activation factor at 20 µM | actives 0.005% (n = 190,000) | AID 1214;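 active = activation factor of 2 or more at 20 µM, relative to plate controls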
Target sequence (P34949 whole entry, looked up): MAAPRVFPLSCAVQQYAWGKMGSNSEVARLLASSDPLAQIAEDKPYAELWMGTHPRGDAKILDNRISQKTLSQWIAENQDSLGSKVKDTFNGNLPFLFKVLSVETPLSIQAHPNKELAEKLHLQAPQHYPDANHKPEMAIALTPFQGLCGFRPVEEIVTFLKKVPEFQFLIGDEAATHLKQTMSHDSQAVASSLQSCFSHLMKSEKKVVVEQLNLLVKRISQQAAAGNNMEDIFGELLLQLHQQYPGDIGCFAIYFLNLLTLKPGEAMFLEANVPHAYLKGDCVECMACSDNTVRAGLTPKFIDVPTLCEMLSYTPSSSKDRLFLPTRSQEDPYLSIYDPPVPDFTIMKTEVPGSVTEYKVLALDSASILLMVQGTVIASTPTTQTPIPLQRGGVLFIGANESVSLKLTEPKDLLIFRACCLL
TNAP inh noacc: inhibitors of human TNAP without phosphate acceptor; actives 0.26% (n = 200,000); purified TNAP, CDP-star luminescence, 30 min; inhibition, % at 20 µM; AID 1012;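 active = tissue-nonspecific alkaline phosphatase inhibition above about 50% at 20 µM in the single-dose screen, limit read from the data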;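 note: 0% = DMSO negative control and 100% = EDTA positive control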
PMI act satM6P: activators of human phosphomannose isomerase at near-saturating mannose 6-phosphate. P34949. coupled PMI enzyme assay, resazurin fluorescence, 20 min; active compounds read high; 1 = untreated enzyme, 0 = substrate-free blank. activation factor at 20 µM. actives 0.34% (n = 190,000). AID 1216;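 active = activation factor of 2 or more at 20 µM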
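Test system: human phosphomannose isomerase with PGI, G6PDH, diaphorase coupling enzymes / Doses: 20 µM compound, 1% DMSO / Times: enzyme reaction with compound 20 min at room temperature / Measured by: Diaphorase-driven resazurin-to-resorufin fluorescence, excitation 544, emission 590 nm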
* = called active by the depositor.

Results for COc1ccc2[nH]cc(CCNS(=O)(=O)c3ccccc3)c2c1 ?
TNAP inh hi DEA: -3.0; TNAP act hiacc: 1; PMI activator: 0.8; TNAP inh noacc: -2.3; PMI act satM6P: 0.8

What do the screens show for `COc1ccc(C(=O)c2c(C(F)(F)F)oc3c2C(=O)c2ccccc2C3=O)cc1`?
TNAP inh hi DEA: -2.4; TNAP act hiacc: 1; PMI activator: 1.5; TNAP inh noacc: 6.5; PMI act satM6P: 2*

What do the screens show for `Fc1ccc(/C=C2\CCCC3=C2Nc2ncnn2C3c2ccc(F)cc2)cc1` (configuration not stated)?
TNAP inh hi DEA: 2.9; TNAP act hiacc: 1; PMI activator: 1.1; TNAP inh noacc: 11.6; PMI act satM6P: 1

What do the screens show for `CC1=NN(c2ccc(Cl)cc2)C(=O)C1`?
TNAP inh hi DEA: -8.2; TNAP act hiacc: 1.1; PMI activator: 1.3; TNAP inh noacc: -16.1; PMI act satM6P: 1.1

How did Cc1ccc(C(=O)NCC(=O)OC(C)C(=O)Nc2ccc(N(C)C)cc2)cc1C (configuration not stated) do in these assays?
TNAP inh hi DEA: -5.0; TNAP act hiacc: 1.1; PMI activator: 0.9; TNAP inh noacc: -8.1; PMI act satM6P: 0.9

How did Cc1ccc(C(=O)c2c(C)oc3c2C(=O)C(=O)c2ccccc2-3)cc1 do in these assays?
TNAP inh hi DEA: 3.6; TNAP act hiacc: 1; PMI activator: 0.3; TNAP inh noacc: -2.8; PMI act satM6P: 0.3

How did NNc1ccccc1C(F)(F)F do in these assays?
TNAP inh hi DEA: -3.3; TNAP act hiacc: 1; PMI activator: 2*; TNAP inh noacc: -26.0; PMI act satM6P: 3.1*

How did O=C(O)c1ccccc1-c1ccccc1C(=O)Nc1ccccc1 do in these assays?
TNAP inh hi DEA: -0.6; TNAP act hiacc: 1; PMI activator: 1; TNAP inh noacc: -8.0; PMI act satM6P: 1

Results for CC1CCCN(C(=O)COC(=O)c2n[nH]c3ccccc23)C1 (configuration not stated) ?
TNAP inh hi DEA: -0.7; TNAP act hiacc: 1; PMI activator: 0.9; TNAP inh noacc: 59.5*; PMI act satM6P: 0.8

How did O=C1C2CC=CCC2C(=O)N1c1n[nH]c(Cc2ccccc2)n1 (configuration not stated) do in these assays?
TNAP inh hi DEA: 1.8; TNAP act hiacc: 1; PMI activator: 0.9; TNAP inh noacc: 95.6*; PMI act satM6P: 1

What do the screens show for `CCN1CCN(S(=O)(=O)c2ccc3ccccc3c2)CC1`?
TNAP inh hi DEA: -6.8; TNAP act hiacc: 1.1; PMI activator: 1.1; TNAP inh noacc: -8.8; PMI act satM6P: 1

Results for O=C(CN1C(=O)NC2(CCSC2)C1=O)N1CCN(c2ccc(F)cc2)CC1 (configuration not stated) ?
TNAP inh hi DEA: -8.2; TNAP act hiacc: 1.1; PMI activator: 1.6; TNAP inh noacc: -17.1; PMI act satM6P: 2.1*

How did Brc1ccc(-c2nn3c(-c4ccco4)nnc3s2)o1 do in these assays?
TNAP inh hi DEA: -1.2; TNAP act hiacc: 1; PMI activator: 1.1; TNAP inh noacc: -6.8; PMI act satM6P: 2*

Results for CSCCC(=O)Nc1nc(-c2ccccn2)cs1 ?
TNAP inh hi DEA: 0.3; TNAP act hiacc: 1; PMI activator: 1.7; TNAP inh noacc: -39.5; PMI act satM6P: 2.2*

What do the screens show for `COc1cccc2c(SCC(=O)N/N=C/c3ccc(O)c(O)c3)cc(C)nc12`?
TNAP inh hi DEA: 11.4; TNAP act hiacc: 0.9; PMI activator: 0.6; TNAP inh noacc: 72.2*; PMI act satM6P: 1

How did N#Cc1c(NC(=S)NC(=O)c2ccccc2)sc2c1CCN(CCc1ccccc1)C2 do in these assays?
TNAP inh hi DEA: 12.3; TNAP act hiacc: 0.9; PMI activator: 1.6; TNAP inh noacc: 9.6; PMI act satM6P: 2.2*

How did CSc1ccc(/C=N/Nc2ccc(Cl)c(C(=O)O)c2)cc1 do in these assays?
TNAP inh hi DEA: -3.7; TNAP act hiacc: 1; PMI activator: 1.7; TNAP inh noacc: -16.4; PMI act satM6P: 2.4*

Results for Clc1ccccc1-c1nc(-c2ccccc2)n[nH]1 ?
TNAP inh hi DEA: 3.4; TNAP act hiacc: 1; PMI activator: 1; TNAP inh noacc: 90.8*; PMI act satM6P: 1

How did O=C(CN1C(=O)C2CCCCC2C1=O)N1CCN(c2ccc(F)cc2)CC1 (configuration not stated) do in these assays?
TNAP inh hi DEA: -5.0; TNAP act hiacc: 1.1; PMI activator: 1; TNAP inh noacc: -10.8; PMI act satM6P: 1

Results for CCOc1cc(/C=C2\SC(=S)N(NC(=O)c3cccnc3)C2=O)ccc1O ?
TNAP inh hi DEA: 51.2*; TNAP act hiacc: 0.5; PMI activator: 1; TNAP inh noacc: 49.0; PMI act satM6P: 0.9

How did C=CCn1c(SCC(=O)NC(=O)c2cccc([N+](=O)[O-])c2)nnc1-c1ccccc1 do in these assays?
TNAP inh hi DEA: -4.5; TNAP act hiacc: 1; PMI activator: 1; TNAP inh noacc: -4.3; PMI act satM6P: 0.9

How did COc1cccc(/C=N/NC(=O)c2cc(-c3cccn3C)n[nH]2)c1 do in these assays?
TNAP inh hi DEA: 7.0; TNAP act hiacc: 0.9; PMI activator: 0.9; TNAP inh noacc: 94.0*; PMI act satM6P: 0.9

Results for O=C(N/N=C1\CCCc2ccccc21)c1ccc([N+](=O)[O-])cc1Cl ?
TNAP inh hi DEA: 8.8; TNAP act hiacc: 0.9; PMI activator: 1.1; TNAP inh noacc: -2.0; PMI act satM6P: 1.1

How did Cc1ccc(/C=C2\CCCC3=C2NC(=S)NC3c2ccc(C)cc2)cc1 (configuration not stated) do in these assays?
TNAP inh hi DEA: 9.0; TNAP act hiacc: 0.9; PMI activator: 1.6; TNAP inh noacc: 6.1; PMI act satM6P: 2*

What do the screens show for `CN(C)c1ccc(/C=C(\C#N)C(=O)Nc2nc3c(s2)CCN(Cc2ccccc2)C3)cc1`?
TNAP inh hi DEA: 26.0; TNAP act hiacc: 0.7; PMI activator: 1.1; TNAP inh noacc: 55.4*; PMI act satM6P: 1

Results for COc1cc(/C=N/NC(=O)c2cc(-c3cccn3C)n[nH]2)cc(OC)c1OC ?
TNAP inh hi DEA: 8.9; TNAP act hiacc: 0.9; PMI activator: 0.9; TNAP inh noacc: 91.3*; PMI act satM6P: 0.9

What do the screens show for `CC1=NN(c2ccc(N)cc2)C(=O)C1`?
TNAP inh hi DEA: -3.6; TNAP act hiacc: 1; PMI activator: 1.6; TNAP inh noacc: -24.5; PMI act satM6P: 2*

How did COc1ccc(OCC2c3cc(OC)c(OC)cc3CCN2C(=O)C(C)C)cc1 (configuration not stated) do in these assays?
TNAP inh hi DEA: -1.9; TNAP act hiacc: 1; PMI activator: 0.9; TNAP inh noacc: -5.5; PMI act satM6P: 0.9

What do the screens show for `COc1cc(/C=N/Nc2ccccc2)ccc1OC(=O)c1cccs1`?
TNAP inh hi DEA: -1.4; TNAP act hiacc: 1; PMI activator: 1.5; TNAP inh noacc: -17.9; PMI act satM6P: 2.2*

Results for CCCCNC(=S)Nc1cccc2cnccc12 ?
TNAP inh hi DEA: 0.7; TNAP act hiacc: 1; PMI activator: 0.9; TNAP inh noacc: -11.4; PMI act satM6P: 1

High-throughput results as filed in PubChem BioAssay.
